Experimental data: ChEMBL document CHEMBL4382230, “Structure-activity relationships, biological evaluation and structural studies of novel pyrrolonaphthoxazepines as antitumor agents” (Eur J Med Chem, 2019)
≈ marks a conversion by molar mass, not a printed value. Calls of active or inactive are those of the source. The rule behind the calls is not given here.

Columns and labels:
[1] = Solubility of compound in pH 3 aqueous solution after 12 hrs by HPLC analysis; assay type: physicochemical
[2] = Chemical stability of compound in pH 7.4 aqueous solution assessed as compound remaining after 24 hrs by HPLC analysis; assay type: physicochemical; settings: read-out: Stability
NB-4 = experiment: Induction of differentiation in human NB4 cells at 500 nM after 24 hrs in presence of ATRA by CD11c staining-based flow cytometric analysis; assay type: functional, cell-based
Outline: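 NB4 exposed to 0.5 μM compound together with 1 μM ATRA for 24 h. Cells stained with PE-conjugated CD11c (mouse IgG1-PE control) for 1 h at 4 °C in the dark, washed, resuspended in PBS with propidium iodide (0.25 μg/mL), then analysed by flow cytometry. Biological triplicates, mean ± S.E.M.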

GISTT1 = experiment: Cytotoxicity against human GISTT1 cells assessed as reduction in cell viability at 1 uM after 48 hrs by alamar blue assay; assay type: functional, cell-based
Outline: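 GIST-T1 seeded at 4000 cells/well, exposed to 1 or 10 μM for 48 h; viability read by AlamarBlue.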

[3] = Ratio of IC50 for human A2780AD cells to IC50 for human A2780 cells; assay type: functional
Outline: (§1)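 Relative resistance: IC50 in the P-gp overexpressing resistant line divided by IC50 in the parental line. Both IC50s came from the 48 h MTT assay (serial dilutions, absorbance at 595/690 nm, log-dose response curves, three independent assays).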

Tubulin (Homo sapiens) = Tubulin (Homo sapiens) (UniProt P68371+Q9H4B7+P0DPH7+P68366+Q13509+Q71U36+P04350+Q3ZCM7+P07437+P68363+Q9BQE3+Q6PEY2+Q13885+Q9BVA1+Q9BUF5); experiment: Displacement of podophyllotoxin from tubulin (unknown origin) by ultracentrifugation method; assay type: protein-complex assay
HL-60 [4] = experiment: Cell cycle arrest in human HL60 cells assessed as accumulation of cells at G2/M phase at 10 uM after 24 hrs by propidium iodide staining-based flow cytometric analysis; assay type: functional
Outline: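 HL-60 exposed to 10 μM for 24 h, vehicle 0.1% DMSO. Cells plated at 2×10^5 cells/mL, stained in PBS with 0.1% sodium citrate, 0.1% NP40 and propidium iodide for 30 min at room temperature in the dark. DNA content by flow cytometry; G2/M fraction reported.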

PC-9 [5] = experiment: Induction of apoptosis in human PC9 cells assessed as reduction in cyclin D1 expression at 10 uM after 18 hrs by Western blot analysis; assay type: functional, cell-based
Outline: (§2)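 PC9 and HCC827 maintained in DMEM with 10% FBS, then exposed to 10 μM compound for 18 h in 5% serum. Caspase 3 activation and cell cycle proteins examined by western blot.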

[6] = Solubility of compound in pH 7.4 aqueous solution after 12 hrs by HPLC analysis; assay type: physicochemical
Outline: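 Water solubility at pH 7.4 measured by HPLC analysis.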

PC-9 [7] = experiment: Induction of apoptosis in human PC9 cells assessed as increase in p21 expression at 10 uM after 18 hrs by Western blot analysis; assay type: functional, cell-based; outline: as §2
Ca9-22 = experiment: Cytotoxicity against human Ca9-22 cells after 24 hrs by MTT assay; assay type: functional, cell-based; settings: Ca9-22, 24 h
NIH3T3 [8] = experiment: Cytotoxicity against mouse NIH/3T3 cells harboring MDR G185 after 48 hrs by MTT assay; assay type: functional, cell-based; settings: NIH3T3, 48 h
Outline: (§3)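 Cells seeded at 12,000 to 17,000 per well depending on line, incubated overnight, then given serial dilutions of ligand for 48 h. MTT at 2.5 mg/mL added for 4 h at 37 °C, formazan solubilized overnight (10% SDS, 45% dimethylformamide, pH 5.5), absorbance read at 595/690 nm. IC50 from log-dose response curves; mean ± SE of three independent assays.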

HL-60 [9] = experiment: Induction of autophagy in human HL60 cells assessed as increase in LC3B-2 levels at 10 uM after 105 mins in presence of lysosomal inhibitor chloroquine by immunoblot analysis; assay type: functional, cell-based
Outline: (§4)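 HL-60 in serum-supplemented RPMI 1640, or starved in Earle's Balanced Salts for 15 min beforehand, then treated with 10 μM compound with or without 40 μM chloroquine for 1 h 45 min or 16 h. LC3B-II measured by immunoblot, densitometry normalized to actin, three independent experiments, Student's T-test.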

PC-9 [10] = experiment: Cytotoxicity against human PC9 cells assessed as reduction in cell survival at 0.1 to 10 uM after 18 hrs by MTT assay; assay type: functional, cell-based
Outline: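 Seeded at 2,500 cells/well in medium with 10% serum. After adhesion, exposed to 0.1, 1 and 10 μM in medium with 5% serum for 18 h. Medium then replaced with fresh medium containing 1.2 mM MTT for 4 h; formazan dissolved in DMSO, absorbance at 540 nm. Results given as % of basal response.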

SCC-4 = experiment: Induction of apoptosis in human SCC4 cells at 500 nM after 48 hrs by Annexin V/propidium iodide staining-based flow cytometric analysis relative to control; assay type: functional
Outline: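 Seeding density: NCI-H929 and Ca9.22 at 30×10^4 cells/mL, SCC4 at 15×10^4 cells/mL. Cells exposed 48 h to compound (500 nM; 50 μM in SCC4 for one compound) or vehicle (1% EtOH v/v). Annexin V/PI staining, flow cytometry, 10,000 cells gated on vehicle-treated cells. Three independent experiments, mean ± S.E.M, T-test.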

[11] = Ratio of IC50 for mouse NIH/3T3 cells harboring MDR G185 to IC50 for mouse NIH/3T3 cells; outline: as §1
HL-60 [12] = experiment: Induction of autophagy in serum starved human HL60 cells assessed as increase in LC3B-2 levels at 10 uM after 105 mins by immunoblot analysis; assay type: functional, cell-based; outline: as §4
NIH3T3 [13] = experiment: Cytotoxicity against mouse NIH/3T3 cells after 48 hrs by MTT assay; assay type: cell-based; settings: NIH3T3, 48 h; outline: as §3
[14] = Cytotoxicity against human A2780AD cells after 48 hrs by MTT assay; assay type: functional, cell-based; outline: as §3

## CC(=O)OC1=C(c2cccc3ncccc23)Oc2cc3ccccc3cc2-n2cccc21
[1]
  solubility at 12 h: 210 µM (≈ 88 µg/mL)
[2]
  remaining at 24 h: 95.6%
NB-4
  Activity: Active
GISTT1
  Activity: Active
[3]
  Ratio IC50: 1.15
Tubulin (Homo sapiens)
  inhibition: Active
HL-60 [4]
  Activity: Active
PC-9 [5]
  Activity: Active
[6]
  solubility at 12 h: 458 µM (≈ 192 µg/mL)
PC-9 [7]
  Activity: Active
Ca9-22
  IC50: 31600 nM
NIH3T3 [8]
  IC50: 84 nM
HL-60 [9]
  Activity: Active
PC-9 [10]
  Activity: Active
SCC-4
  Activity: >40%
[11]
  Ratio IC50: 2
HL-60 [12]
  Activity: Active
NIH3T3 [13]
  IC50: 42 nM
[14]
  IC50: 92 nM
